Hits are enriched below; roughly 2.8% of the tested compounds scored in any of these assays.
HTR2A ag: activates the mouse 5-HT2A serotonin receptor. CHO-K1 mHTR2A beta-arrestin complementation, luminescence; percent of 30 µM serotonin response. 360,000 compounds, 0.66% hits. P35363. AID 624169. activation, % at 7.6 µM;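 active means activation above a run cutoff, the mean activation of all tested compounds plus 3 SD, cut at about 14% in these data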
MC4R barr agon: agonists of human melanocortin 4 receptor (MC4R) beta-arrestin. activation, % at 8.9 µM. P32245. U2OS MC4R beta-arrestin complementation, luminescence; percent of melanotan II response, DMSO zero. 360,000 compounds, 0.98% hits;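 active means activation above a per-plate cutoff, the mean activation of sample wells on that plate plus 3 SD, cut at about 8% in these data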
EBI2 block: blocks human EBI2 receptor beta-arrestin signaling. P32249. EBI2 beta-arrestin recruitment, luminescence, 7a,25-OHC stimulated. inhibition, % at 5 µM. 360,000 compounds, 0.81% hits. AID 651636; in the data active means inhibition above about 38%;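 further: enzyme fragment complementation signal reports receptor beta-arrestin coupling in cells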
Target sequence (P32249 whole entry, looked up, the tested form may be a part): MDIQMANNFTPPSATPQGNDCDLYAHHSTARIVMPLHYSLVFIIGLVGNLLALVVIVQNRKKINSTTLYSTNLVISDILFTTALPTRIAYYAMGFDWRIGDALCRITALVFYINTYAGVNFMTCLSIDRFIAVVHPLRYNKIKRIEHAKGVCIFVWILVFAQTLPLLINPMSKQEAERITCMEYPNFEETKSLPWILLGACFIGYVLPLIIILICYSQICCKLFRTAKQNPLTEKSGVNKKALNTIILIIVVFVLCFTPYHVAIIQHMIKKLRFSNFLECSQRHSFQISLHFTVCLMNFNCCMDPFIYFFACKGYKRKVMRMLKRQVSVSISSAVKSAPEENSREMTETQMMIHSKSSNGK
MC4R antag cAMP: blocks human MC4R cAMP signaling; P32245; MC4R-expressing cells, MTII-stimulated cAMP, LANCE TR-FRET; inhibition, % at 6.5 µM; 360,000 compounds, 0.48% hits; AID 540295;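 active means inhibition above its plate's cutoff, the mean of tested wells on that plate plus 3 SD, cut at about 29% in these data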
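Material – human MC4R-expressing U2OS cells · Repeats – no replicates · Detection – TR-FRET with Eu-cAMP and labeled anti-cAMP, 671 nm · Times – compound 30 min, challenge 1 h, detection 1 h · Compound – single nominal compound dose of 6.5 µM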
MOR ag counter: OPRM1 agonism in mouse HTR2A counterscreen. activation, % at 9.3 µM. 2,300 compounds, 5.3% hits. U2OS OPRM1 beta-arrestin PathHunter, luminescence; DMSO 0%, DAMGO 9.3 µM 100%. shares compounds with HTR2A ag;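 active means mean activation above the mean of DMSO-only wells plus 3 SD, cut at about 0.5% in these data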
m5-HT2A ag conf: mouse HTR2A agonism confirmed. shares compounds with HTR2A ag. AID 624381. activation, % at 7.6 µM. CHO-K1 PathHunter beta-arrestin recruitment, luminescence; DMSO 0%, 30 µM serotonin 100%. 2,300 compounds, 19% hits;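 active means mean activation across triplicates above the hit threshold derived in the original primary screen, cut at about 15% in these data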
Large screens that a line does not name were inactive (follow-up assays come after a bar, where shown).

C[C@@H]1CN([C@H](C)CO)S(=O)(=O)c2ccc(Br)cc2O[C@@H]1CN(C)Cc1ccc(-c2ccccc2)cc1	none
COc1cccc(-c2cc(N3CCN(C(=O)c4ccoc4)CC3)n3nc(-c4cccc(Cl)c4)cc3n2)c1	HTR2A ag 16.3 | MOR ag counter inactive | m5-HT2A ag conf inactive
Cc1csc2c(N3CCN(C(=S)Nc4ccc(C(F)(F)F)cc4)CC3)ncnc12	HTR2A ag 31.8 | MOR ag counter inactive | m5-HT2A ag conf inactive
COc1ccc(S(=O)(=O)N(C)CC(=O)N2CCCCC2)cc1Cl	HTR2A ag 14.5 | MOR ag counter inactive | m5-HT2A ag conf inactive
CCc1c(C2(O)CCCCC2)[nH]c2cc(C(F)(F)F)ccc12	none
O=S1(=O)CC(N2CCN(Cc3ccccc3F)CC2)CN1Cc1cn(Cc2cccc(Cl)c2)nn1 (configuration not stated)	HTR2A ag 14.9 (no result: MC4R barr agon, MC4R antag cAMP) | MOR ag counter inactive | m5-HT2A ag conf inactive
O=C(NCc1ccccc1)c1cc(C2CCCN(C(=O)CCCc3ccccc3)C2)on1 (configuration not stated)	none
Cn1nc(-c2ccc(Cl)cc2)c2cc(C(=O)N3CCCC3)sc21	HTR2A ag 22.3 | MOR ag counter inactive | m5-HT2A ag conf inactive
COc1ccc(O)c(C(=O)/C=C/c2cc3ccccc3o2)c1	none
COc1ccc(C2/C(=C(\O)c3ccc4c(c3)OCCO4)C(=O)C(=O)N2Cc2cccnc2)cc1OC (configuration not stated)	HTR2A ag 20 | MOR ag counter inactive | m5-HT2A ag conf inactive
O=C(COC(=O)CSc1ccccc1)NC1CCS(=O)(=O)C1 (configuration not stated)	none
Cc1c(C2(O)CCCCC2)[nH]c2cc(C(F)(F)F)ccc12	HTR2A ag 19 | MOR ag counter 1.0 | m5-HT2A ag conf inactive
COc1cc(C(c2nnnn2C(C)(C)C)N2CCN(c3nc4ccccc4s3)CC2)ccc1O (configuration not stated)	HTR2A ag 29.2 | MOR ag counter inactive | m5-HT2A ag conf inactive
Cc1cc(OC(C)C(=O)NCC2CCCO2)cc(C)c1Cl (configuration not stated)	HTR2A ag 15 | MOR ag counter inactive | m5-HT2A ag conf inactive
CCCCc1c(C)nn(-c2nnc3c4ccccc4n(CC)c3n2)c1C	HTR2A ag 14.6 | MOR ag counter inactive | m5-HT2A ag conf inactive
Cc1cc(Cl)ccc1OC(C)C(=O)NC(C)C1CCCO1 (configuration not stated)	HTR2A ag 16 | MOR ag counter inactive | m5-HT2A ag conf inactive
CCOc1ccccc1NC(=O)CCN1CCN(S(=O)(=O)c2ccc(Br)cc2)CC1	HTR2A ag 17 | MOR ag counter inactive | m5-HT2A ag conf inactive
CC1(C(=O)NS(=O)(=O)C2CC2)CCCN(C(=O)c2cc3ccccc3s2)C1 (configuration not stated)	none
CCCCNC(=O)C1(C)CCN1C(=O)c1ccc(OC)c(C(F)(F)F)c1 (configuration not stated)	none
CCN1CCN(C(C(=O)NC2CCCCC2)c2cc3ccccc3o2)CC1 (configuration not stated)	none (no result: MC4R barr agon, MC4R antag cAMP)
CC(=O)C1=C(O)C(=O)OC1c1ccc(Cl)cc1 (configuration not stated)	HTR2A ag 15.5 | MOR ag counter inactive | m5-HT2A ag conf inactive
CSCCC(NC(=O)c1ccccc1Br)C(=O)NNC(=O)c1ccncc1 (configuration not stated)	none
O=C(c1ccco1)N1CCN(C(=O)c2ccc(CS(=O)c3ccc(Cl)cc3)o2)CC1 (configuration not stated)	HTR2A ag 14.9 | MOR ag counter inactive | m5-HT2A ag conf inactive
N#CCC(=O)Nc1ccc(C(=O)OCC(=O)N=c2sccn2Cc2ccccc2Cl)cc1	none
COC(=O)c1ccccc1NC(=O)CCCCCn1nnc2ccccc2c1=O	none
O=C(C(=O)N1CCN(C(=O)c2ccco2)CC1)c1ccccc1	none (no result: MC4R barr agon, MC4R antag cAMP)
CN1CCN(c2ncnc3c2ncn3[C@H]2CN(Cc3ccncc3)C[C@@H](CO)O2)CC1	HTR2A ag 14.9 | m5-HT2A ag conf inactive
CCOC(=O)N1CCC(NC(=O)c2ccc3c(Cl)c4c(nc3c2)CCCC4)CC1	HTR2A ag 18 | MOR ag counter inactive | m5-HT2A ag conf inactive
O=Cc1cn(-c2ccccc2)nc1-c1ccc(F)cc1	none
CCOc1ccc(S(=O)(=O)NCCC(=O)NCC2(N3CCCCC3)CCCCC2)cc1	none
Nc1ccc(C(=O)N/N=C\C=C\c2ccc([N+](=O)[O-])cc2)cc1	HTR2A ag 16.6 | MOR ag counter inactive | m5-HT2A ag conf inactive
O=C(CCN1CCCCC1)c1ccc2c(c1)OCCO2	none
COc1ccc(C2=C(CC(=O)O)C(=O)CC2)cc1	none
CCCCOc1ccc(S(=O)(=O)NC(=O)C2(C)CCN2C(=O)CCc2ccccc2)cc1 (configuration not stated)	HTR2A ag 17 | MOR ag counter inactive | m5-HT2A ag conf inactive
O=C(c1cc2c(s1)CCCC2)N1CCN(c2ccccc2)CC1	none
OCCNc1nc2ccccc2nc1NCCO	HTR2A ag 23 | MOR ag counter inactive | m5-HT2A ag conf inactive
COc1ccc(CNC(=O)c2ccc(N3CCOCC3)c([N+](=O)[O-])c2)cc1	none
CC(C)[C@H](NC(=O)c1ccc(C(C)(C)C)cc1)C(=O)N1CCN(Cc2ccc3c(c2)OCO3)CC1	HTR2A ag 34 | MOR ag counter inactive | m5-HT2A ag conf 70
O=C(c1ccco1)N1CCN(Cc2cccc(F)c2)CC1	none
COC(=O)c1cc(NC(=O)c2c(F)c(F)c(F)c(F)c2F)cc(C(=O)OC)c1	HTR2A ag 17.8 | MOR ag counter inactive | m5-HT2A ag conf inactive
COc1cnc(-c2ccccc2)nc1Oc1cccc(C)c1C	none
CCC(=O)Nc1cccc(NC(=O)c2ccc(C)cc2Cl)c1	none
Cc1ccc2c(=O)[nH]c(Cc3ccccc3C(=O)O)nc2c1	HTR2A ag 14.9 | MOR ag counter inactive | m5-HT2A ag conf inactive
O=C(CSc1ncn[nH]1)NN(c1ccccc1)c1ccccc1	none
O=C(COC(=O)/C=C/c1ccccc1)Nc1ccc2c(c1)OCCO2	none
CN(C)CCN1CCN(C2CN(Cc3cn(Cc4ccccc4)nn3)S(=O)(=O)C2)CC1 (configuration not stated)	HTR2A ag 19.6 (no result: MC4R barr agon, MC4R antag cAMP) | MOR ag counter inactive | m5-HT2A ag conf inactive
CCc1ccc(C(=O)C(C)OC(=O)Cn2cnc3c2c(=O)n(C)c(=O)n3C)cc1 (configuration not stated)	HTR2A ag 17.0 | MOR ag counter inactive | m5-HT2A ag conf inactive
CCOC(=O)C1=CN(Cc2ccc(OC)cc2)C=C(C(=O)OCC)C1c1cccs1	HTR2A ag 16 | MOR ag counter inactive | m5-HT2A ag conf inactive
